Rows were chosen to be rich in hits. Some 4.9% of all compounds tested hit in one or more screens of this group.
CHT inh: inhibitors of human choline transporter CHT; High affinity choline transporter 1 (Homo sapiens), Q9GZV3; CHT-expressing cells, membrane potential dye, choline response; stronger effect = lower value; B-score at 10 µM; 0.86% of 310,000 active;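 active = B-score over 3 SD under the library average, and starting fluorescence ratio not unusually high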;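 also: choline stimulus applied at its EC90 after an EC20 pre-addition; B-score computed on integrated fluorescence ratio after choline addition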
Target sequence (Q9GZV3 whole entry, looked up): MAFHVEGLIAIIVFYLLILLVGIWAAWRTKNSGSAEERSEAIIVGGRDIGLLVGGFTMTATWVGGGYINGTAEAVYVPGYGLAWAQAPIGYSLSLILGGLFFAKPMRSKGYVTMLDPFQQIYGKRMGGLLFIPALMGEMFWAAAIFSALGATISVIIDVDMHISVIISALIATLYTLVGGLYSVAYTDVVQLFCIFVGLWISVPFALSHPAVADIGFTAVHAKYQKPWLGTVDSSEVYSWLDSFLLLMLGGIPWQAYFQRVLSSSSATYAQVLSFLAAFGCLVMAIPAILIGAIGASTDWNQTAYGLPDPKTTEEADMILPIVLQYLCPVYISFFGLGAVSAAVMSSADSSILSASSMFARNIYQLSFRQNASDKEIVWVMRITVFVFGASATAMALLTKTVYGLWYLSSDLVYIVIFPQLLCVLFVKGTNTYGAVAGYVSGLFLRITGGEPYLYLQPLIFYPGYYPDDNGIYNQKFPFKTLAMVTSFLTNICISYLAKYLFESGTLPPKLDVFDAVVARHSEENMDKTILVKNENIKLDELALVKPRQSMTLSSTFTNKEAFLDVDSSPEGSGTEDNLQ
HSF1 inhib: HSF1 inhibitors in luciferase reporter cells, primary screen, cell-based, NIH3T3, luminescence | 0.77% of 300,000 active | activity change, negative = inhibition, % at 7.5 µM (by protocol) | NIH3T3-HGL HSE-luciferase, MG132-induced, luminescence 8 h; stronger effect = lower value;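 active = more than half of replicate wells show activity change below -50%, luminescence cut by over half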;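 also: luciferase reports HSF-1 transcriptional activity via heat shock element; 0% = median of DMSO wells and -100% = zero luminescence signal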
PHOSPHO1 inh: PubChem AID 1565; 1.1% of 290,000 active; inhibition, % at 13.3 µM; Phosphoethanolamine/phosphocholine phosphatase (Homo sapiens), Q8TCT1; recombinant PHOSPHO1, absorbance phosphatase assay; in the data active = inhibition above about 60%
Hep lipid drop: inhibitors of hepatocyte lipid droplet formation, primary screen, imaging, high-throughput imaging, BODIPY stain; AML12 mouse hepatocytes, oleate lipid droplets; inhibition, % at 6.5 µM; 0.4% of 240,000 active; AID 1656, 2009;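 active = lipid droplet intensity inhibited by at least 50%, with more than 500 cells counted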
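Material: mouse AML12 hepatocyte cell line, fixed after treatment; Timing: compound with oleate, overnight; Technique: high-content imaging of BODIPY-stained droplets and DAPI nuclei; Probe or stimulus: oleate, 100 µM final; Dosing: compound at 6.5 µM only.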
HSF1 activator: HSF-1 activators, primary screen, NIH3T3-HGL cells, MG132 stress, luminescence, single point; NIH3T3-HGL HSF-1 luciferase reporter, 8 h; 100% = twice DMSO control signal; activation, % at 9 µM; 1.7% of 300,000 active; AID 504408, 2011;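 active = mean replicate activation of at least 50% with a set share of replicates each reaching 50%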;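 also: 0% = median of the neutral control wells and 100% = twice that signal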
CHT allo act: CHT positive allosteric modulators, primary screen, cell-based, membrane potential dye, choline EC20; High affinity choline transporter 1 (Homo sapiens), Q9GZV3; CHT-expressing cells; stronger effect = higher value; LV-AA mutant CHT in HEK293 cells; B-score at 10 µM; 0.49% of 310,000 active; AID 488977, 2010;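 active = initial fluorescence not abnormally high and integrated response B-score, plate-corrected, over 3 SD above library mean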
* = called active by the depositor.

Screening O=C(Cn1nc(-c2ccccc2)c2ccccc2c1=O)Nc1ccc(O)cc1 returned CHT inh inactive, HSF1 inhib -4, PHOSPHO1 inh -15, Hep lipid drop -14, HSF1 activator 3 and CHT allo act inactive.
O=C(Nc1nncs1)c1ccc(F)c(S(=O)(=O)N2CCCCC2)c1 was read as HSF1 inhib -42, Hep lipid drop 5 and HSF1 activator -56.
`O=C(NC(=S)Nc1ccc2c(c1)OCO2)c1ccccc1` gave CHT inh inactive, HSF1 inhib 26, PHOSPHO1 inh -65, HSF1 activator 57* and CHT allo act inactive.
`CCOC(=O)CSc1nc2ccccc2c(=O)n1NC(=O)c1ccccc1` gave CHT inh inactive, HSF1 inhib 3, PHOSPHO1 inh -2, HSF1 activator -24 and CHT allo act inactive.
Screening CCN(CCNC(=O)CS(=O)(=O)Cc1nc(-c2cccc(OC)c2)oc1C)c1ccccc1 returned CHT inh inactive, HSF1 inhib 54, PHOSPHO1 inh 6, Hep lipid drop -7, HSF1 activator 78* and CHT allo act inactive.
`COc1ncccc1C(=O)N1CCCC(C(=O)c2cccc(OC(C)C)c2)C1` (configuration not stated) gave CHT inh inactive, HSF1 inhib 0, PHOSPHO1 inh 37, Hep lipid drop 2, HSF1 activator 6 and CHT allo act inactive.
`COc1ccc(NC(=S)Nc2ccccc2OC)c(OC)c1` gave CHT inh inactive, HSF1 inhib -7, PHOSPHO1 inh -13, Hep lipid drop -14, HSF1 activator 1 and CHT allo act inactive.
For CCn1cc(CCC(=O)NCc2cccc(OC)c2OC)c2ccccc21 the results were CHT inh inactive, HSF1 inhib 2, PHOSPHO1 inh 34, Hep lipid drop 15, HSF1 activator 2 and CHT allo act inactive.
`COc1ccc(OC)c(NC(=O)COC(=O)/C=C/c2ccccc2Cl)c1` gave CHT inh inactive, HSF1 inhib -6, PHOSPHO1 inh 14, Hep lipid drop 16, HSF1 activator -3 and CHT allo act inactive.
For COc1cc2[nH]c(=S)n(Cc3ccco3)c(=O)c2cc1OC the results were CHT inh inactive, HSF1 inhib 77, PHOSPHO1 inh 69*, Hep lipid drop 9, HSF1 activator 140* and CHT allo act inactive.
For O=C(O)CSc1c(-c2ccccc2)[nH]c2ccccc12 the results were CHT inh inactive, HSF1 inhib 34, PHOSPHO1 inh -5, Hep lipid drop 13, HSF1 activator 70* and CHT allo act inactive.
COC(C[C@H]1O[C@H]1C(=O)[C@H](C)OCc1ccccc1)OC was read as CHT inh inactive, HSF1 inhib -6, HSF1 activator -8 and CHT allo act inactive.
For CC1(C)Cc2c(C#N)c(N)n(-c3ccccc3)c(=S)c2CO1 the results were CHT inh inactive, HSF1 inhib 28, PHOSPHO1 inh 20, Hep lipid drop 2, HSF1 activator inconclusive and CHT allo act inactive.
For CS(=O)(=O)c1nc(-c2ccco2)cc(C(F)(F)F)n1 the results were CHT inh inactive, HSF1 inhib -74*, PHOSPHO1 inh 16, HSF1 activator -73 and CHT allo act inactive.
COc1ccc(-c2c(C)nn3c(Cl)c(C)c(C)nc23)cc1 was read as CHT inh inactive, HSF1 inhib 29, PHOSPHO1 inh 29, Hep lipid drop 13, HSF1 activator 60* and CHT allo act inactive.
`O=c1oc2ccccc2cc1-c1cn2ccccc2n1` gave CHT inh inactive, HSF1 inhib -9, PHOSPHO1 inh 32, Hep lipid drop 3, HSF1 activator -15 and CHT allo act inactive.
Cc1ccc(S(=O)(=O)N2CCN(C(=O)CCC(=O)NCCc3ccc(S(N)(=O)=O)cc3)CC2)c(C)c1 was read as CHT inh inactive, HSF1 inhib 3, PHOSPHO1 inh 17, Hep lipid drop -4, HSF1 activator -12 and CHT allo act inactive.
For COc1ccc(NC(=O)c2ccco2)cc1N the results were CHT inh inactive, HSF1 inhib -57*, PHOSPHO1 inh 32, HSF1 activator -63 and CHT allo act inactive.
Screening COc1ccccc1C(=O)C1CCCN(C(=O)c2ccc(C(C)=O)s2)C1 (configuration not stated) returned CHT inh inactive, HSF1 inhib 13, PHOSPHO1 inh 44, Hep lipid drop -8, HSF1 activator 8 and CHT allo act inactive.
Cn1cnc2c1c(=O)n(Cc1cccc(F)c1)c(=O)n2C was read as CHT inh inactive, HSF1 inhib -9, PHOSPHO1 inh 24, Hep lipid drop -1, HSF1 activator -2 and CHT allo act inactive.
`CCn1c(O)c(C2=c3ccccc3=NC2=O)c2cc(Br)ccc21` gave CHT inh inactive, HSF1 inhib 198, PHOSPHO1 inh 51, Hep lipid drop -12, HSF1 activator 209* and CHT allo act inactive.
Screening CCCNC(=S)Nc1ccc(S(N)(=O)=O)cc1 returned CHT inh inactive, HSF1 inhib -10, PHOSPHO1 inh 31, Hep lipid drop 1, HSF1 activator -9 and CHT allo act inactive.
For CCOc1ccccc1NC(=O)CCS(=O)(=O)c1cccs1 the results were CHT inh inactive, HSF1 inhib -89*, PHOSPHO1 inh 35, Hep lipid drop -1, HSF1 activator -92 and CHT allo act inactive.
O=C(NC1CCCC1)C(c1ccncc1)N(C(=O)c1csnn1)c1ccccc1 (configuration not stated) was read as CHT inh inactive, HSF1 inhib 2, PHOSPHO1 inh 30, Hep lipid drop -2, HSF1 activator -6 and CHT allo act inactive.
Screening O=[N+]([O-])c1ccc(CSc2nnc(SCc3ccc(Cl)cc3)s2)cc1 returned CHT inh inactive, HSF1 inhib 27, PHOSPHO1 inh 19, Hep lipid drop -13, HSF1 activator 56* and CHT allo act inactive.
COc1ccc(CC(=O)OCc2cc3ccc(C)cc3[nH]c2=O)cc1 was read as CHT inh inactive, HSF1 inhib -4, PHOSPHO1 inh 61*, HSF1 activator -3 and CHT allo act inactive.

Screening data as filed in PubChem BioAssay.
